Assay outcomes as filed in PubChem BioAssay.
CRFR2-BP antag – antagonists of CRF-binding protein/CRF-R2 receptor complex. inhibition, % at 11.8 µM. AID 588475. HEK293 CRF-R2/CRF-BP, CRF-induced calcium fluorescence. hit rate 0.59% among 350,000;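 active = inhibition of the ligand-induced calcium signal above about 50% at the single tested concentration, limit read from the data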
CSN inh – CSN deneddylation inhibition | inhibition, % at 12.5 µM | hit rate 0.38% among 360,000 | Purified CSN, SCF-Nedd8-OG deneddylation, fluorescence polarization;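 active = pattern-corrected inhibition above about 35%, with an unprinted fluorescence ratio check between 0.5 and 1.5, limit read from the data, passing the limit was not always enough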;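 note: 0% = enzyme with substrate and 100% = substrate without enzyme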
Target sequence (Q92905 whole entry, looked up, one chain of several): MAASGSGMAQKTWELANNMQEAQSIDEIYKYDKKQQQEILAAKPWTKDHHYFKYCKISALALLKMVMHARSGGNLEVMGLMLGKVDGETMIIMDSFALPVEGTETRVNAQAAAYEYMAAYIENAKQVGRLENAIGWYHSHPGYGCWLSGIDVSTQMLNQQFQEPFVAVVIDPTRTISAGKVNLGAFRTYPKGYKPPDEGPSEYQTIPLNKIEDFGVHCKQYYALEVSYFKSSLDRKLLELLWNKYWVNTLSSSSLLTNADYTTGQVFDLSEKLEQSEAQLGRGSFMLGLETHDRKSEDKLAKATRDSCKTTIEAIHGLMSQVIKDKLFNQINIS
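Assay system: purified human Csn5 enzyme expressed in HEK293T cells; measure: % inhibition; also added: SCFSkp2-Nedd8OG substrate at 10 nM final; technique: fluorescence polarization; times: reaction 90 min, room temperature; medium: Tris buffer pH 7.5, NaCl, DTT, Tween-20, trehalose, ovalbumin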
Rpn11 block – Rpn11 (human) deubiquitinase inhibition; human 26S proteasome, Ub4-pepOG fluorescence polarization; 20S core pre-blocked with epoxomicin; calls only at 20 µM; hit rate 0.59% among 360,000;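 active = inhibition at 20 µM, scaled to each plate's controls, above about 33%, limit read from the data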
Target sequence (O00487 whole entry, looked up): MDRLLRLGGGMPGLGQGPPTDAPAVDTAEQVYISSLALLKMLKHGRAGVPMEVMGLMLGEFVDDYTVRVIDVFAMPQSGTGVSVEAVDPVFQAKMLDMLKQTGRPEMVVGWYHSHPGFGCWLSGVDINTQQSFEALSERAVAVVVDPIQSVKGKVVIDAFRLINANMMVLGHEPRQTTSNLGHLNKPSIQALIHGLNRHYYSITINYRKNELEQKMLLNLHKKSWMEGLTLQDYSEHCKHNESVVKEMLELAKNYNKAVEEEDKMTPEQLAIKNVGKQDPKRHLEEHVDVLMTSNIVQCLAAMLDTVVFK
CRFBP-R2 agonist – agonists of human CRF-binding protein/CRF-R2 receptor complex; hit rate 0.46% among 350,000; HEK293 CRF-R2/CRF-BP, calcium dye fluorescence (FLIPR); percent of saturating CRF peptide response; activation, % at 13.2 µM;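 active = activation of at least 50%, plus an integration ratio under a set limit after plate pattern correction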;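 note: plate controls were neutral control wells without compound for no effect and CRF at EC100 for full effect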
TPT1 inhibitor – inhibitors of Candida albicans tRNA 2'-phosphotransferase TPT1. recombinant caTPT1, FP RNA substrate dephosphorylation. inhibition, % at 5 µM. hit rate 0.81% among 300,000;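 active = inhibition above the mean of all tested compounds plus 3 SD, set per screening campaign, cut at about 24% in these data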;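 note: plate controls were DMSO alone for no effect and ferristatin control at 100 nM for full effect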
HNF4A DNA FP – change in binding of human HNF4 alpha to DNA | activity change, % at 10 µM | HNF4a-FITC DNA binding, fluorescence polarization, 1 h | hit rate 0.3% among 360,000; in the data active = activity change above about 30%, passing the limit was not always enough
Rpn11 inh conf – Rpn11 inhibition confirmation, single concentration; shares compounds with Rpn11 block; purified human 26S proteasome, Ub4-pepOG fluorescence polarization; proteasome pretreated with epoxomicin; inhibition, % at 20 µM; hit rate 29% among 1,900
MMP-2 counter-1 – MMP-2 (human) inhibition counter-screen; shares compounds with Rpn11 block; recombinant MMP-2, FRET peptide cleavage fluorescence; inhibition, % at 20 µM; hit rate 4% among 1,900;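 note: human MMP-2 activated beforehand with APMA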
Thrombin FP – counter-screen for RPN11 inhibitors: inhibition of bovine thrombin; AID 602333; inhibition, % at 20 µM; shares compounds with Rpn11 block; bovine thrombin cleavage of Ub4-pepOG, fluorescence polarization; hit rate 13% among 1,900;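 active = mean inhibition at least 40% at 20 µM, or signal 3 deviations below plate average, so some actives read negative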;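 note: plate controls were thrombin with DMSO for no effect and buffer wells lacking thrombin for full effect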
CSN5 deneddyl – validation of inhibitors of human CSN-mediated cullin deneddylation. shares compounds with CSN inh. Csn5 deneddylation of SCF-Nedd8OG, fluorescence polarization, 90 min. inhibition, % at 16.6 µM. hit rate 62% among 540. AID 720654; in the data active = inhibition above about 50%;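 note: 0% = DMSO with enzyme and 100% = no enzyme wells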
MMP-2 counter-2 – counter-screen for CSN deneddylation inhibitors: human MMP-2 inhibition; shares compounds with CSN inh; recombinant MMP-2, FRET substrate fluorescence, 60 min; inhibition, % at 16.6 µM; hit rate 33% among 540; AID 720655;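 active = corrected plate-normalized z-score of 5 or more, or -5 or less, or inhibition of 15% or more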;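 note: plate controls were DMSO wells with enzyme for no effect and buffer wells lacking MMP-2 for full effect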
Thrombin cntr – blocks bovine thrombin in a CSN deneddylation counter-screen; shares compounds with CSN inh; bovine thrombin cleavage of Ub4-pepOG, fluorescence polarization; inhibition, % at 16.6 µM; hit rate 49% among 540; AID 720656;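 active = inhibition at or above a set limit, with a fluorescence interference ratio between 0.5 and a set maximum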
HNF4a DNA conf – change in binding of human HNF4 alpha to DNA, retest | hit rate 99% among 210 | activity change, % at 12.5 µM | HNF4A-FITC DNA binding, fluorescence polarization, 1 h | shares compounds with HNF4A DNA FP; call rule not given here
Active calls of the source: *. A selection: hits, their analogues and other compounds. The true share with any hit is near 2.3%. Cut-off read from the data, not from the text of the source, unless noted: active = inhibition above about 40%; inactive = the rest.

How did CC1=NN(c2nc(N)nc(/C(C#N)=C/c3ccc([N+](=O)[O-])o3)n2)C(C)(C)C1 do in these assays?
CRFR2-BP antag: -78.2; CSN inh: 42.3*; Rpn11 block: active; CRFBP-R2 agonist: 38.2; HNF4A DNA FP: 96.4*; Rpn11 inh conf: 4.1; MMP-2 counter-1: 12.0; Thrombin FP: 14.9; CSN5 deneddyl: 95.8*; MMP-2 counter-2: 1.2; Thrombin cntr: 12.2

Results for C=CCOC(=O)c1cc(-c2ccc(/C=C3\C(=O)NC(=O)C(C#N)=C3C)o2)ccc1Cl ?
CRFR2-BP antag: -10.9; CSN inh: 42.9*; Rpn11 block: active; CRFBP-R2 agonist: 1.0; HNF4A DNA FP: -16.8; Rpn11 inh conf: 37.2; MMP-2 counter-1: 13.6; Thrombin FP: 30.6; CSN5 deneddyl: 17.9*; MMP-2 counter-2: 24.3*; Thrombin cntr: 6.7

What do the screens show for `CCOc1cc(/C=C2/C(=N)N3C(=NC2=O)SN=C3S(C)(=O)=O)ccc1OS(=O)(=O)c1ccccc1`?
CRFR2-BP antag: 1.7; CSN inh: 11.6; Rpn11 block: inactive; CRFBP-R2 agonist: 0.1; TPT1 inhibitor: 15.0; HNF4A DNA FP: 7.3

What do the screens show for `Cc1cccc(N=C2NC(=O)/C(=C/C=C/c3ccco3)S2)c1C`?
CRFR2-BP antag: 2.0; CSN inh: 58.3*; Rpn11 block: active; CRFBP-R2 agonist: -2.4; TPT1 inhibitor: 18.9; HNF4A DNA FP: -18.1; Rpn11 inh conf: 7.5; MMP-2 counter-1: 46.6*; Thrombin FP: 10.4; CSN5 deneddyl: 63.3*; MMP-2 counter-2: 17.6*; Thrombin cntr: 37.5*

What do the screens show for `COc1cc(/C=C2\SC(=S)N(NC(=O)c3ccncc3)C2=O)ccc1O`?
CRFR2-BP antag: -16.1; CSN inh: 38.6*; Rpn11 block: active; CRFBP-R2 agonist: 7.0; TPT1 inhibitor: 17.9; HNF4A DNA FP: 49.9*; Rpn11 inh conf: 72.6*; MMP-2 counter-1: 29.4; Thrombin FP: 65.1*; CSN5 deneddyl: 68.4*; MMP-2 counter-2: 11.8; Thrombin cntr: 38.0*

Results for O=[N+]([O-])c1ccc(C=NNc2ccccc2)cc1 ?
CRFR2-BP antag: -29.9; CSN inh: 21.3; Rpn11 block: active; CRFBP-R2 agonist: 8.1; HNF4A DNA FP: 46.5*; Rpn11 inh conf: 35.8; MMP-2 counter-1: -21.2; Thrombin FP: 24.7; HNF4a DNA conf: 46.8*

Results for COc1cc(OC)c(-c2c3cc(O)c(=O)cc-3oc3cc(O)c(O)cc23)cc1OC ?
CRFR2-BP antag: -138.3; CSN inh: 80.5*; CRFBP-R2 agonist: 171.4*; TPT1 inhibitor: 5.5; HNF4A DNA FP: -89.8; MMP-2 counter-2: active; Thrombin cntr: -84.3

How did O=C(Nc1nc2ccccc2n1CCN1CCOCC1)c1cn(-c2ccccc2)nc1-c1ccccc1 do in these assays?
CRFR2-BP antag: -17.6; CSN inh: -1.7; Rpn11 block: inactive; CRFBP-R2 agonist: -0.6; TPT1 inhibitor: -3.8; HNF4A DNA FP: 2.2

Results for CCOc1ccccc1C(=O)Nc1ccc(S(=O)(=O)N2CCN(C)CC2)cc1 ?
CRFR2-BP antag: -2.2; CSN inh: 2.6; Rpn11 block: inactive; CRFBP-R2 agonist: 0.1; HNF4A DNA FP: -0.3

What do the screens show for `NC(=O)c1c(NC(=O)c2ccc(S(=O)(=O)N3CCOCC3)cc2)sc2c1CCCCC2`?
CRFR2-BP antag: -35.1; CSN inh: 1.1; Rpn11 block: inactive; CRFBP-R2 agonist: 2.2; TPT1 inhibitor: -1.6; HNF4A DNA FP: -3.0

What do the screens show for `CCN(CC)c1ccc(/C=C(\C#N)C(N)=O)cc1`?
CRFR2-BP antag: -7.4; CSN inh: 14.2; Rpn11 block: active; CRFBP-R2 agonist: 1.7; HNF4A DNA FP: 33.9*; Rpn11 inh conf: 29.1; MMP-2 counter-1: -77.6; Thrombin FP: 24.7; HNF4a DNA conf: 46.5*

What do the screens show for `CCn1ncc(/C=C2/SC(=S)NC2=O)c1C`?
CRFR2-BP antag: -4.4; CSN inh: -8.8; Rpn11 block: inactive; CRFBP-R2 agonist: -1.5; TPT1 inhibitor: -2.3; HNF4A DNA FP: -0.1

What do the screens show for `CC(=O)N1c2ccc(S(=O)(=O)NCCC(=O)N3CCCC(C)C3)cc2CC1C` (stereo unspecified)?
CRFR2-BP antag: 3.9; CSN inh: 4.0; Rpn11 block: inactive; CRFBP-R2 agonist: -1.4; TPT1 inhibitor: -2.3; HNF4A DNA FP: 0.4

Results for CN1CCOCCOc2ccccc2OCCOCC1 ?
CRFR2-BP antag: -7.7; CSN inh: 0.2; Rpn11 block: inactive; CRFBP-R2 agonist: 1.6; TPT1 inhibitor: -1.0; HNF4A DNA FP: 4.5

Results for COc1cc(/C=N/NC(=O)c2cccnc2)ccc1OCC(=O)Nc1ccccc1Cl ?
CRFR2-BP antag: 9.8; CSN inh: 145.7*; Rpn11 block: active; CRFBP-R2 agonist: -1.0; TPT1 inhibitor: -3.1; HNF4A DNA FP: 47.8*; Rpn11 inh conf: active; MMP-2 counter-1: inactive; Thrombin FP: -9.2; HNF4a DNA conf: 123.6*

What do the screens show for `CC1CCN(c2ccc3c(c2)S(=O)(=O)c2cccc(C(=O)NC4CCCCC4)c2C3=O)CC1`?
CRFR2-BP antag: -21.1; CSN inh: 17.4; Rpn11 block: active; CRFBP-R2 agonist: 22.5; HNF4A DNA FP: 40.2*; Rpn11 inh conf: 43.7*; MMP-2 counter-1: -28.1; Thrombin FP: 31.4; HNF4a DNA conf: 39.9*

What do the screens show for `Cc1ccc(S(=O)(=O)N2CCCCC2)cc1NC(=O)CSc1ncnc2ccccc12`?
CRFR2-BP antag: 42.1; CSN inh: 2.6; Rpn11 block: inactive; CRFBP-R2 agonist: 1.5; TPT1 inhibitor: -0.6; HNF4A DNA FP: 0.5

How did COc1ccc(-c2nnc(-c3cc4c(ccc5ccccc54)oc3=O)o2)cc1 do in these assays?
CRFR2-BP antag: 43.4; CSN inh: 0.7; Rpn11 block: inactive; CRFBP-R2 agonist: 28.8; TPT1 inhibitor: 10.1; HNF4A DNA FP: -0.9
